Test: Toxicity liver stage against HepG2, at 10uM
Assay type: cell-based
Design: test concentration 10 uM, cell line HepG2-A16-CD81EGFP
Conditions: human, HepG2-A16-CD81EGFP cells; read-out: INHIBITION
In short: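 Uninfected HepG2-A16-CD81EGFP cells, 3 × 10^3 per well, 1536-well, plated on prespotted compound at 10 μM final, parasite-free screening media added to match infected plates; puromycin 10 μM positive, DMSO 0.5% negative; run in parallel with 48 h PbLuc assay at 37 °C, 5% CO2; viability by CellTiter-Glo luminescence, normalized to controls.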

| Compound | cytotoxicity at 10 µM [%] |
| --- | --- |
| COCCn1cnc2ccc(NC(=O)c3ccc(OC)cc3)cc2c1=O | -6.78 |
| O=C(NCC1(CO)CC1)c1ccccc1Cl | 5.47 |
| O=C(NCC1(CO)CC1)c1ccccc1C(F)(F)F | 4 |
| CC(=O)NCCn1ccc(-c2ccccn2)n1 | 7.38 |
| CC(=O)N1CCC2(CC1)CN(C(C)=O)CC21CCNC1=O (configuration not stated) | -2.69 |
| Cc1oncc1C(=O)N1CCC2(CC1)CN(S(C)(=O)=O)c1ccccc12 | 1.47 |
| CC(=O)NCC(=O)N1CCC2(COCc3c(C)nc(N(C)C)nc32)C1 (configuration not stated) | 1.41 |
| NC(=O)c1c(NC(=O)CCC(=O)O)sc2c1CCc1ccccc1-2 | -1.99 |
| CN1CCN(C(=O)Cn2ccc3c(Cl)cccc32)CC1 | 2.08 |
| COc1cc(OCC(=O)NCCc2ccccc2)cc(OC)c1OC | 0.285 |
| CC1CCN(C(=O)Cn2nc(Br)nc2Br)CC1 | -1.8 |
| O=C(c1ccnnc1)N1C[C@H](Oc2cccnc2)[C@H]2OCCC[C@H]21 | -14.7 |
| Cc1ccn(-c2ccnc(N3CCC(N4CCCCC4)CC3)n2)n1 | 4.54 |
| O=C(c1cc(-c2cccnc2)[nH]n1)N1CCCC(Cc2ccccn2)C1 (configuration not stated) | 7.5 |
| Oc1nc(C2CCN(Cc3ccccn3)CC2)cc2ccccc12 | 11.8 |
| Cc1nn(C)cc1NC(=O)CC1CCN(CCc2ccccc2)CC1 | -4.92 |
| Cc1cc(CN2CCN(Cc3ccc(C#N)cc3F)CC2)no1 | 1.71 |
| CC(CNC(=O)c1cccc(-n2cccn2)c1)Cn1ccnc1 (configuration not stated) | 0.335 |
| NC(=O)CCOc1ccc(NC(=O)c2ccccc2OC(F)F)cc1 | 9.62 |
| O=C(Cc1cccs1)NCCNc1nccc(C(F)(F)F)n1 | 10.9 |
| CN1CCC(N(Cc2ccccc2)C(=O)c2nccn3ccnc23)CC1 | 3.52 |
| CCN(Cc1ccncc1)C1CCN(c2ccccc2)C1=O (configuration not stated) | -1.83 |
| CN(C)C(=O)N1CCN(Cc2cnc(-c3ccsc3)s2)CC1 | 2.03 |

| Compound | cytotoxicity at 10 µM [%] |
| --- | --- |
| CN(Cc1cnn(C)c1)C(=O)C(c1ccccc1)N1CCSCC1 (configuration not stated) | 5.21 |
| Cc1cccc(OCCCNC(=O)Cn2ccc(C)cc2=O)c1 | -4.42 |
| NC(=O)[C@@H]1Cc2ccccc2N1C(=O)C1CC(c2ccccc2)=NO1 (some centres not stated) | 5.79 |
| COc1cccc(CCC(=O)Nc2cnc3c(c2)c(C)nn3C)c1OC | 1.67 |
| Cc1ccc(OCCN(C)S(=O)(=O)c2cnn(C)c2)cc1 | 0.821 |
| N#Cc1ccc(F)c(CN(CC(=O)N2CCCC2)CC2CCCO2)c1 (configuration not stated) | -7.06 |
| CN(C)C(=O)CCS(=O)(=O)Cc1ccn(-c2cccc(F)c2)n1 | -5.71 |
| CCCNC(=O)CN1CCC(NCc2c(C)nn(C)c2OC)CC1 | -5.32 |
| O=C(COC1CCCC1)NCCc1noc(-c2ccccn2)n1 | 3.41 |
| COCc1nccc(C2CCCN(Cc3ccccc3C#N)C2)n1 (configuration not stated) | 6.05 |
| Cc1nn(C)c(Cl)c1C(=O)NCc1cccnc1N1CCOCC1 | -132 |
| Cc1cc(CCCC(=O)NC2CCN(C)C2=O)c(C)s1 (configuration not stated) | -0.67 |
| OC(CN(Cc1ccccc1)Cc1cccnc1)c1ccco1 (configuration not stated) | -0.408 |
| CC(C#N)CNS(=O)(=O)c1ccc(F)c(Br)c1 (configuration not stated) | -1.69 |
| CN(C)C(=O)c1ccc(OC2CCCC2)cc1 | -3.51 |
| Cc1noc(C)c1CNc1ccc2nc(C3CC3)sc2c1 | 10.8 |
| CC1CCCN(S(=O)(=O)N2CCOC3(CCCC3)C2)C1 (configuration not stated) | -1.57 |
| c1csc(SCC2CN=C(N3CCOCC3)S2)c1 (configuration not stated) | 10.3 |
| CCC(NCc1ccccc1)c1ccccc1OCC(=O)NC (configuration not stated) | 16.2 |
| CCC(NC(=O)CCCNC(=O)OC)c1cc(F)ccc1F (configuration not stated) | -2.34 |
| CS(=O)(=O)Nc1cccc(C(=O)Nc2ccc3c(c2)C(=O)NC3)c1 | 5.91 |
| CN(C)C1(CNC(=O)C2CCCN2Cc2ccc(F)cc2)CCOCC1 (configuration not stated) | 3.25 |
| N#Cc1cc(Cl)ccc1N1CCN(C(=O)C2CCC2)CC1 | 10.1 |

| Compound | cytotoxicity at 10 µM [%] |
| --- | --- |
| Cn1cc(C2CCCN2C(=O)Cn2ccc3ccc(Cl)cc32)cn1 (configuration not stated) | 8.81 |
| CC(C)(C)OC(=O)N1CSC[C@@H]1C(=O)NCc1ccncc1 | 1.17 |
| NS(=O)(=O)c1cnc(NCC2(c3cccc(F)c3)CCOCC2)s1 | -5.71 |
| CCC(C)C(=O)Nc1ccc(CCN2CCOCC2)cc1 (configuration not stated) | -0.578 |
| CCN1CC(C(=O)NC(C)(C)CC(C)(C)C)CC1=O (configuration not stated) | -4.72 |
| CN(C)CCCNC(=O)c1cc(Br)c2c(c1)OCCO2 | 13.3 |
| CSCc1nc(C(C)(C)NC(=O)OC(C)(C)C)no1 | -8.44 |
| COCCn1cc(C(=O)N2CCCC2c2cc(C)no2)ccc1=O (configuration not stated) | -17.7 |
| Cc1cn(CC(=O)NC2CCN(S(C)(=O)=O)CC2)c2ccccc12 | 1.44 |
| CN(Cc1nnc(C2CC2)n1C)C(=O)c1ccnc(OC2CCC2)c1 | -1.01 |
| CN(CCC#N)C(=O)CCOc1cccc(F)c1 | -2.46 |
| CCc1nccn1C1CCCN(C(=O)c2cn3c(C)cccc3n2)C1 (configuration not stated) | -14.5 |
| Cc1ccc(CNC(=O)Nc2cc(C(F)(F)F)c[nH]c2=O)cn1 | -21.8 |
| O=C1CCCCN1Cc1cccc(NC(=O)N2CCSCC2)c1 | -9.99 |
| Cc1cccc(N2CCN(CCNC(=O)c3ccnn3C)CC2)c1 | 10.4 |
| COc1cccc(CN2CCOC(Cn3nc(C)cc3C)C2)c1 (configuration not stated) | 7.83 |
| COCC(=O)N1CCc2ccc(=O)n(CC3CC3)c2CC1 | 6.7 |
| O=C(c1cccnc1)N1CCC2(CC1)CN(c1ccccn1)CCO2 | -69.5 |
| N#Cc1cccc(N2CC3(CCN(C(=O)c4ccnnc4)C3)CC2=O)c1 (configuration not stated) | 2.64 |
| Cn1nc(CN2CCCCC2)c2c1CN(C(=O)c1ccoc1)C2 | 2.83 |
| CN1CC2(CCN(C(=O)COc3ccc(Cl)cc3Cl)CC2)OC1=O | -3.25 |
| O=C(O)CCc1cc2n(n1)CCCN(C(=O)c1ccc(F)cc1F)C2 | -0.168 |
| CCc1nc(C)c([C@H]2CN(C)C[C@@H]2C(=O)NCc2ccccc2OC)[nH]1 | 0.15 |

| Compound | cytotoxicity at 10 µM [%] |
| --- | --- |
| CCn1ccnc1CN1CCCC(N(C)CCc2ccccc2)C1 (configuration not stated) | 2.88 |
| Cc1ccc(C(=O)N2CCC(n3cc(CN)nn3)CC2)cc1F | -3.54 |
| O=C(c1cc(COc2ccc3c(c2)OCO3)[nH]n1)N1CCSCC1 | -7.05 |
| O=C1O[C@@H]2CN(Cc3cccnc3)C[C@@H]2N1CCCN1CCOCC1 | -2.27 |
| CCN1CC2(CCC1=O)CCN(C(=O)c1cn3cccnc3n1)CC2 | -9.7 |
| CC(C)(C)c1ccc(OCc2nc3c(c(=O)[nH]2)CCNC3)cc1 | 5.11 |
| CN1CCN([C@@H]2CCN(Cc3ccc4cc(F)ccc4n3)C[C@H]2O)CC1 | -4.1 |
| CCn1nc(C)c(CCNC(=O)C2CCCN(C(=O)COC)C2)c1C (configuration not stated) | -0.367 |
| COc1ccc(CCN)cc1-c1ccc(O)cc1 | -3.05 |
| CC1=C(CCN2CCCC(O)C2)C(C)(C)CCC1 (configuration not stated) | 3.43 |
| CN(C)C(=O)c1ccc2c(c1)N(C)C(CC(=O)NC(CO)CO)CO2 (configuration not stated) | -4.36 |
| CCC(C(=O)NC1CCCC1)n1ccc2ncccc2c1=O (configuration not stated) | 4.2 |
| COCCN(C/C=C/c1ccccc1)Cc1nccs1 | 42.8 |
| CCS(=O)(=O)c1ncc(CN(C)Cc2ccccc2Cl)n1CCOC | 3.58 |
| CCCc1ccc2oc(C(=O)N3CCN(CCOC)CC3)c(C)c2c1 | -8.36 |
| Cc1ccc(Oc2ncccc2CNC2Cc3ccccc3C2)cn1 | -2.19 |
| CC(C)CN1CC2(CCN(C(=O)c3cn4cccnc4n3)CC2)CC1=O | -6.84 |
| Cc1cc2c(cc1C(=O)N1CCC3(CC(=O)NC3=O)C1)OCCO2 (configuration not stated) | 7.15 |
| CCn1nc(C)c(CCNC(=O)c2coc(CN3CCOCC3)c2)c1C | -0.386 |
| CCn1c(CN(C)C)nnc1C1CCN(c2ccnc(C)c2)CC1 | 14.9 |
| Cc1cc(N2CCCN(C(=O)Cc3csc(C)n3)CC2)ccn1 | -12 |
| NC(=O)C1CCN(c2nc3nccc(-c4ccccc4)c3c(=O)[nH]2)CC1 | -9 |
| COc1ccccc1CN(C)C(=O)NCc1c(C)cc(C)[nH]c1=O | -4.98 |

| Compound | cytotoxicity at 10 µM [%] |
| --- | --- |
| CN(C)C(=O)c1cccc(CN2CCN(CC(O)C(C)(C)C)CC2)c1 (configuration not stated) | 1.74 |
| CC(C)c1nc(C2CCCN2CCS(=O)(=O)c2ccccc2)no1 (configuration not stated) | -5.28 |
| CCN(CC)c1ccc(C(=O)N2CCCC(n3cncn3)C2)cn1 (configuration not stated) | -4.78 |
| Cn1cc(Cl)cc1C(=O)N1CCN(Cc2cccs2)CC1 | -8.1 |
| O=C(Cc1ccc2c(c1)CCO2)N1CCN(c2ccccn2)CC1 | -13.6 |
| CCc1ccsc1C(=O)N1CCN(CC(C)(C)O)CC1 | -13.1 |
| Cn1ccnc1CN1CCCN(C(=O)COC2CCCCC2)CC1 | -23.9 |
| CCOc1cc(/C=C/c2ncc(C(=O)O)s2)cc(Br)c1O | -4.49 |
| CCOC(=O)C1CCN(Cc2csc(C(C)(C)C)n2)CC1 | -4.46 |
| O=C(CN(C1=NCCCC1)c1ccccc1)c1ccccc1 | -0.239 |
| CC[C@@H]1N(Cc2cccnc2)CCC[C@]12CCC(=O)N2C | -0.213 |
| O=C(Nc1cccnc1)[C@H]1C[C@@H]2CCN(c3nncs3)C[C@H]2O1 | -13.3 |
| CN1CCOCC12CCN(Cc1ccoc1)CC2 | 2.93 |
| NC(=O)N1CCC2(CCN(Cc3cccc(F)c3)CC2)CC1 | -10.1 |
| CN(C)CCOCc1nnc2n1CCN(Cc1ccco1)C2 | 7.55 |
| CC1=N[C@@]2(CC[C@@H]3CN(Cc4ccccc4)C[C@@H]32)C(=O)N1CC1CC1 | -0.302 |
| Cn1cccc1C(=O)NCc1cnc2n1CCN(CC1CC1)C2 | 11.8 |
| CN(C)[C@@H]1COC[C@@H]2CN(Cc3ccc4c(c3)OCO4)C[C@@H]21 | 2.02 |
| c1cnc(N2Cc3nccn3CC(COc3cccnc3)C2)nc1 (configuration not stated) | 10.7 |
| COCc1cncc2c1CCN(Cc1ccccn1)C2 | -10.2 |

Reference: ChEMBL document CHEMBL4513216, “Probing the Open Global Health Chemical Diversity Library for Multistage-Active Starting Points for Next-Generation Antimalarials” (ACS Infect Dis, 2020)
